# Active and inactive are the calls of the source. The calls are words filed in the database; no cut-off is given here.
# How the values were obtained:
# [1] = Acute toxicity in Swiss albino mouse assessed as serum protein level at 50 mg/kg, po measured after 7 days (reference value: 0.66 +/- 0.01 mg/ml); format: organism-based; details: in vivo, 168 h, time 7 day
# [2] = Acute toxicity in Swiss albino mouse assessed as absolute brain weight at 1000 mg/kg, po measured after 7 days (reference value: 0.37 +/- 0.02 g); format: organism-based; details: in vivo, 168 h, time 7 day
# [3] = Acute toxicity in Swiss albino mouse assessed as absolute testes weight at 300 mg/kg, po measured after 7 days (reference value: 0.15+/- 0.01 g); format: organism-based; details: in vivo, 168 h, time 7 day
# [4] = Acute toxicity in Swiss albino mouse assessed as serum protein level at 5 mg/kg, po measured after 7 days (reference value: 0.66 +/- 0.01 mg/ml); format: organism-based; details: in vivo, 168 h, time 7 day
# [5] = Acute toxicity in Swiss albino mouse assessed as body weight at 50 mg/kg, po observed on day 1 (reference value: 20.38 +/- 0.24 g); format: organism-based; details: in vivo, 24 h, time 1 day
# [6] = Acute toxicity in Swiss albino mouse assessed as neutrophil count at 300 mg/kg, po measured after 7 days (reference value: 41.50 +/- 4.08 %); format: organism-based; details: in vivo, 168 h, time 7 day
# [7] = Acute toxicity in Swiss albino mouse assessed as relative kidney weight at 1000 mg/kg, po measured after 7 days (reference value: 1.25 +/- 0.08 %); format: organism-based; details: in vivo, 168 h, time 7 day
# Mus musculus [8] = test: In vivo osteogenic activity in ovariectomized BALB/c mouse assessed as decrease in serum CTx at 1 to 10 mg/kg, po via gavage administered for 30 days; format: functional, organism-based; details: dose 1-10 mg/kg, time 30.0 day
# Method in brief: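 Eight-week-old female balb/c mice were ovariectomized and dosed once daily by oral gavage at 1 or 10 mg kg-1 in vehicle (gum acacia in water) for 30 days; sham and Ovx vehicle groups served as controls. Serum CTx and osteocalcin were assayed in duplicate. n = 10 per group; mean ± SEM.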
# Mus musculus [9] = test: In vivo osteogenic activity in ovariectomized BALB/c mouse assessed as increase in femur bone volume density at 1 to 10 mg/kg, po via gavage administered for 1 month by microCT imaging analysis; format: functional, organism-based; details: dose 1-10 mg/kg, time 1.0 months
# Method in brief: (§1)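 Ovariectomized female balb/c mice, 8 weeks old, 10 per group, received 1.0 or 10.0 mg kg-1 once daily by oral gavage (gum acacia vehicle) for 4 weeks, alongside sham and Ovx vehicle groups. Femurs were scanned by microCT. BV/TV, Tb.N and Tb.Sp were derived by the mean intercept length method. Mean ± SE.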
# Calvarial osteoblast = test: Induction of osteoblast differentiation in mouse calvarial osteoblast assessed as increase in mineralization nodules at 1 pM incubated for 15 days by alizarin-red S dye based colorimetric analysis; format: functional, cell-based; details: time 15.0 day
# Method in brief: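 Calvarial osteoblasts were seeded at 2×10³ cells/well in differentiation medium (10 mM β-glycerophosphate, ascorbic acid) and cultured ± 1 pM with medium changed every 48 h. Cells were fixed in 4% formaldehyde and stained with 40 mM alizarin red S. Dye was extracted in 10% acetic acid at 85 °C, neutralized with ammonium hydroxide and read at 405 nm. n = 3.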
# [10] = Acute toxicity in Swiss albino mouse assessed as WBC count per thousand/mm3 at 5 mg/kg, po measured after 7 days (reference value: 6.84 +/- 0.83 /mm3); format: organism-based; details: in vivo, 168 h, time 7 day
# [11] = Acute toxicity in Swiss albino mouse assessed as mortality at 5 to 1000 mg/kg, po measured after 7 days; format: organism-based; details: in vivo, 168 h, dose 5-1000 mg/kg, time 7 day
# Method in brief: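 Acute oral toxicity per OECD guidelines 420, 423 and 425. Swiss albino mice received a single oral dose at 5, 50, 300 or 1000 mg kg1 body weight, with vehicle controls. Animals were watched for morbidity, mortality and observational changes over 7 days. Tail-vein blood was then taken for hematology and serum biochemistry. Organs were inspected at sacrifice. n = 6 per group.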
# [12] = AUC (0 to infinity) in Sprague-Dawley rat at 1 mg/kg, po measured upto 24 hrs by LC-MS/MS analysis; format: ADME, organism-based; set-up: route oral, dose 1 mg/kg, time <=24; details: in vivo
# Method in brief: (§2)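 Female Sprague-Dawley rats (n = 4 per route), fasted overnight; 1 mg/kg oral (0.25% CMC) or i.v. tail-vein bolus (DMSO-PEG400-ethanol-water). Plasma was sampled to 24 h and assayed by LC-MS/MS (0.5-200 ng/mL). Non-compartmental AUC0-∞ = AUC0-t + Clast/kel; mean ± S.D.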
# [13] = Acute toxicity in Swiss albino mouse assessed as absolute ovary weight at 300 mg/kg, po measured after 7 days (reference value: 0.04+/- 0.02 g); format: organism-based; details: in vivo, 168 h, time 7 day
# [14] = Acute toxicity in Swiss albino mouse assessed as cholesterol level at 300 mg/kg, po measured after 7 days (reference value: 265.76 +/- 24.78 mg/dL); format: organism-based; details: in vivo, 168 h, time 7 day
# [15] = Acute toxicity in Swiss albino mouse assessed as relative liver weight at 50 mg/kg, po measured after 7 days (reference value: 6.81 +/- 2.14 %); format: organism-based; details: in vivo, 168 h, time 7 day
# [16] = Acute toxicity in Swiss albino mouse assessed as absolute spleen weight at 300 mg/kg, po measured after 7 days (reference value: 0.17 +/- 0.03 g); format: organism-based; details: in vivo, 168 h, time 7 day
# [17] = Acute toxicity in Swiss albino mouse assessed as absolute kidney weight at 5 mg/kg, po measured after 7 days (reference value: 0.29 +/- 0.02 g); format: organism-based; details: in vivo, 168 h, time 7 day
# [18] = Acute toxicity in Swiss albino mouse assessed as relative kidney weight at 50 mg/kg, po measured after 7 days (reference value: 1.25 +/- 0.08 %); format: organism-based; details: in vivo, 168 h, time 7 day
# [19] = Acute toxicity in Swiss albino mouse assessed as triglycerides level at 300 mg/kg, po measured after 7 days (reference value: 58.51 +/- 10.82 mg/dL); format: organism-based; details: in vivo, 168 h, time 7 day
# [20] = Acute toxicity in Swiss albino mouse assessed as lymphocyte count at 5 mg/kg, po measured after 7 days (reference value: 37.97 +/- 1.80 %); format: organism-based; details: in vivo, 168 h, time 7 day
# [21] = Acute toxicity in Swiss albino mouse assessed as relative ovary weight at 50 mg/kg, po measured after 7 days (reference value: 0.07 +/- 0.02 %); format: organism-based; details: in vivo, 168 h, time 7 day
# [22] = Acute toxicity in Swiss albino mouse assessed as relative uterus weight at 5 mg/kg, po measured after 7 days (reference value: 1.63 +/- 0.71 %); format: organism-based; details: in vivo, 168 h, time 7 day
# Mus musculus [23] = test: In vivo osteogenic activity in ovariectomized BALB/c mouse assessed as increase in trabecular number at 1 to 10 mg/kg, po via gavage administered for 1 month by microCT imaging analysis; format: functional, organism-based; details: dose 1-10 mg/kg, time 1.0 months; method in brief: as §1
# [24] = Acute toxicity in Swiss albino mouse assessed as RBC count at 50 mg/kg, po measured after 7 days (Rvb =6.0 +/- 0.28 million/mm3); format: organism-based; details: in vivo, 168 h, time 7 day
# [25] = AUC (0 to infinity) in Sprague-Dawley rat at 1 mg/kg, iv measured upto 24 hrs by LC-MS/MS analysis; format: ADME, organism-based; set-up: route intravenous, dose 1 mg/kg, time <=24; details: in vivo; method in brief: as §2
# [26] = Acute toxicity in Swiss albino mouse assessed as absolute spleen weight at 1000 mg/kg, po measured after 7 days (reference value: 0.17 +/- 0.03 g); format: organism-based; details: in vivo, 168 h, time 7 day
compound,measurement,setting,value
CCCCN(C)C(=O)CCCCOc1ccc([C@H]2c3ccc(OC)cc3OC(C)(C)[C@@H]2c2ccccc2)cc1,Activity,[1],0.74 mg/mL
same,Activity,[2],0.33 g
same,Activity,[3],0.14 g
same,Activity,[4],0.74 mg/mL
same,Activity,[5],20.38 g
same,Activity,[6],41.54%
same,Activity,[7],1.44%
same,Activity,Mus musculus [8],Active
same,Activity,Mus musculus [9],Active
same,Activity,Calvarial osteoblast,Active
same,Activity,[10],6.1 10^3/mm3
same,Activity,[11],Non-Toxic
same,AUC,[12],119.404 ng·h/mL
same,Activity,[13],0.06 g
same,Activity,[14],257.26 mg/dL
same,Activity,[15],5.17%
same,Activity,[16],0.13 g
same,Activity,[17],0.28 g
same,Activity,[18],1.09%
same,Activity,[19],57.55 mg/dL
same,Activity,[20],39.08%
same,Activity,[21],0.33%
same,Activity,[22],1.77%
same,Activity,Mus musculus [23],Active
same,Activity,[24],8.16 million/mm3
same,AUC(0-inf),[25],906 ng·h/mL
same,Activity,[26],0.1 g

# From ChEMBL document CHEMBL4680077, “Differentiation of skeletal osteogenic progenitor cells to osteoblasts with 3,4-diarylbenzopyran based amide derivatives: Novel osteogenic agents” (Eur J Med Chem, 2016)
